Results reported in ChEMBL document CHEMBL1135423, “Acyl-protected hydroxylamines as spin label generators for EPR brain imaging” (J Med Chem, 2002).

Experiments:
Type in all cases: ADME, organism-based
Mus musculus [1] = assay: Biodistribution in mice as total concentration of both oxidized and reduced forms in blood and animals were sacrificed 10 minutes after ip administration in DMSO solution; settings: in vivo
Summary of the method: (§1)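 Female C3H HenMTV⁻ mice (6-8 weeks old, 22-25 g; three per time point) were given an ip injection of 500 µL of 40 mM compound. They were euthanized at 10 or 60 min. Brain, heart, liver, kidney, spleen and blood were excised and each homogenized in ice-cold PBS. One half of each homogenate received K₃[Fe(CN)₆] (final 1 mM) to oxidize hydroxylamine to nitroxide. Total nitroxide plus hydroxylamine was read from EPR signal intensity.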

Mus musculus [2] = assay: Biodistribution in mice as total concentration of both oxidized and reduced forms in blood tissues, animals were sacrificed 60 minutes after dosing, in DMSO sol.; settings: in vivo, 1 h; summary of the method: as §1
Mus musculus [3] = assay: Biodistribution of compound (oxidized form) in liver tissues, animals were sacrificed 60 minutes after dosing, in DMSO sol.; settings: in vivo, 1 h
Summary of the method: (§2)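 In female C3H HenMTV⁻ mice (6-8 weeks, 22-25 g; three per time point), compound was injected ip as 500 µL of 40 mM solution. Animals were killed 10 or 60 min later. Brain, heart, liver, kidney, spleen and blood were removed and each homogenized in ice-cold PBS. Nitroxide (oxidized form) was quantified by EPR signal intensity in the half of each homogenate not treated with ferricyanide.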

Mus musculus [4] = assay: Biodistribution of compound (oxidized form) in spleen tissue, animals were sacrificed 10 minutes after dosing, in DMSO sol.; settings: in vivo; summary of the method: as §2
Mus musculus [5] = assay: Biodistribution of compound (total concentration of both oxidized and reduced forms) in brain tissues, animals were sacrificed 10 minutes after dosing, in DMSO; settings: in vivo
Summary of the method: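 Female C3H HenMTV⁻ mice (6-8 weeks old, 22-25 g; three per time point) got one i.p. injection of 500 µL of 40 mM compound. They were euthanized at 10 or 60 min. Organs and blood were excised and homogenized separately in ice-cold PBS. One half of each homogenate received K₃[Fe(CN)₆] (final 1 mM) to oxidize hydroxylamine. Total nitroxide plus hydroxylamine was quantified by EPR signal intensity.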

Mus musculus [6] = assay: Biodistribution in mice as total concentration of both oxidized and reduced forms in heart tissues, animals were sacrificed 10 minutes after dosing, in DMSO sol.; settings: in vivo; summary of the method: as §1
Mus musculus [7] = assay: Biodistribution in mice as total concentration of both oxidized and reduced forms in heart tissues, animals were sacrificed 60 minutes after dosing, in DMSO sol.; settings: in vivo, 1 h; summary of the method: as §1
Mus musculus [8] = assay: Biodistribution in mice as total concentration of both oxidized and reduced forms in kidney tissues, animals were sacrificed 60 minutes after dosing, in DMSO sol.; settings: in vivo, 1 h; summary of the method: as §1
Mus musculus [9] = assay: Biodistribution in mice as total concentration of both oxidized and reduced forms in liver and animals were sacrificed 10 minutes after dosing, in DMSO sol.; settings: in vivo; summary of the method: as §1
Mus musculus [10] = assay: Biodistribution in mice as total concentration of both oxidized and reduced forms in liver tissues, animals were sacrificed 60 minutes after dosing, in DMSO sol.; settings: in vivo, 1 h; summary of the method: as §1
Mus musculus [11] = assay: Biodistribution in mice as total concentration of both oxidized and reduced forms in spleen and animals were sacrificed 10 minutes after ip administration in DMSO solution; settings: in vivo; summary of the method: as §1
Mus musculus [12] = assay: Biodistribution in mice as total concentration of both oxidized and reduced forms in spleen tissues, animals were sacrificed 60 minutes after dosing, in DMSO sol.; settings: in vivo, 1 h; summary of the method: as §1
Mus musculus [13] = assay: Biodistribution of compound (oxidized form) in blood tissue, animals were sacrificed 10 minutes after dosing, in DMSO sol.; settings: in vivo; summary of the method: as §2
Mus musculus [14] = assay: Biodistribution of compound (oxidized form) in blood tissues, animals were sacrificed 60 minutes after dosing, in DMSO sol.; settings: in vivo, 1 h; summary of the method: as §2
Mus musculus [15] = assay: Biodistribution of compound (oxidized form) in brain tissue, animals were sacrificed 10 minutes after dosing, in DMSO sol.; settings: in vivo; summary of the method: as §2
Mus musculus [16] = assay: Biodistribution of compound (oxidized form) in brain tissue, animals were sacrificed 60 minutes after dosing, in DMSO sol.; settings: in vivo, 1 h; summary of the method: as §2
Mus musculus [17] = assay: Biodistribution of compound (oxidized form) in heart tissue, animals were sacrificed 10 minutes after dosing, in DMSO sol.; settings: in vivo; summary of the method: as §2
Mus musculus [18] = assay: Biodistribution in mice as total concentration of both oxidized and reduced forms in brain tissues, animals were sacrificed 60 minutes after dosing, in DMSO sol.; settings: in vivo, 1 h; summary of the method: as §1
Mus musculus [19] = assay: Biodistribution of compound (oxidized form) in heart tissue, animals were sacrificed 60 minutes after dosing, in DMSO sol.; settings: in vivo, 1 h; summary of the method: as §2
Mus musculus [20] = assay: Biodistribution of compound (oxidized form) in kidney tissue, animals were sacrificed 10 minutes after dosing, in DMSO sol.; settings: in vivo; summary of the method: as §2
Mus musculus [21] = assay: Biodistribution of compound (oxidized form) in kidney tissue, animals were sacrificed 60 minutes after dosing, in DMSO sol.; settings: in vivo, 1 h; summary of the method: as §2
Mus musculus [22] = assay: Biodistribution of compound (oxidized form) in liver tissue, animals were sacrificed 10 minutes after dosing, in DMSO sol.; settings: in vivo; summary of the method: as §2
Mus musculus [23] = assay: Biodistribution in mice as total concentration of both oxidized and reduced forms in kidney and animals were sacrificed 10 minutes after dosing, in DMSO sol.; settings: in vivo; summary of the method: as §1
Mus musculus [24] = assay: Biodistribution of compound (oxidized form) in spleen tissues, animals were sacrificed 60 minutes after dosing, in DMSO sol.; settings: in vivo, 1 h; summary of the method: as §2

Biodistribution (Mus musculus [1]): 100 nM (g of tissue)-1 | Biodistribution (Mus musculus [2]): 25 nM (g of tissue)-1 | Biodistribution (Mus musculus [3]): 0 nM (g of tissue)-1 | Biodistribution (Mus musculus [4]): 0 nM (g of tissue)-1 | Biodistribution (Mus musculus [5]): 0 nM (g of tissue)-1 | Biodistribution (Mus musculus [6]): 10 nM (g of tissue)-1 | Biodistribution (Mus musculus [7]): 25 nM (g of tissue)-1 | Biodistribution (Mus musculus [8]): 25 nM (g of tissue)-1 | Biodistribution (Mus musculus [9]): 50 nM (g of tissue)-1 | Biodistribution (Mus musculus [10]): 30 nM (g of tissue)-1 | Biodistribution (Mus musculus [11]): 100 nM (g of tissue)-1 | Biodistribution (Mus musculus [12]): 25 nM (g of tissue)-1 | Biodistribution (Mus musculus [13]): 0 nM (g of tissue)-1 | Biodistribution (Mus musculus [14]): 0 nM (g of tissue)-1 | Biodistribution (Mus musculus [15]): 2 nM (g of tissue)-1 | Biodistribution (Mus musculus [16]): 5 nM (g of tissue)-1 | Biodistribution (Mus musculus [17]): 0 nM (g of tissue)-1 | Biodistribution (Mus musculus [18]): 25 nM (g of tissue)-1 | Biodistribution (Mus musculus [19]): 0 nM (g of tissue)-1 | Biodistribution (Mus musculus [20]): 0 nM (g of tissue)-1 | Biodistribution (Mus musculus [21]): 0 nM (g of tissue)-1 | Biodistribution (Mus musculus [22]): 0 nM (g of tissue)-1 | Biodistribution (Mus musculus [23]): 400 nM (g of tissue)-1 | Biodistribution (Mus musculus [24]): 0 nM (g of tissue)-1
Structure (SMILES): COC(=O)C1CC(C)(C)N(OC(C)=O)C(C)(C)C1
